Measured values published in ChEMBL document CHEMBL2412956, “Synthesis and biological activity evaluation of 5-pyrazoline substituted 4-thiazolidinones” (Eur J Med Chem, 2013).

Legend:
Type in all cases: functional
OVCAR-4 = assay: Cytotoxicity against human OVCAR4 cells assessed as cell growth at 10 uM after 48 hrs by SRB assay relative to control; conditions: OVCAR-4, 48 h, read-out: Activity
How it was run: (§1)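 This was the NCI primary screen, with compound added once at 10⁻⁵ M and cultures incubated for 48 h. The endpoint was sulforhodamine B protein staining. Results are expressed as percent growth of treated cells relative to untreated control cells.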

MCF7 = assay: Cytotoxicity against human MCF7 cells assessed as cell growth at 10 uM after 48 hrs by SRB assay relative to control; conditions: MCF7, 48 h, read-out: Activity; how it was run: as §1
CCRF-CEM [1] = assay: Cytotoxicity against human CCRF-CEM cells assessed as cell growth at 10 uM after 48 hrs by SRB assay relative to control; conditions: read-out: Activity; how it was run: as §1
LOX IMVI = assay: Cytotoxicity against human LOXIMVI cells after 48 hrs by SRB assay
How it was run: (§2)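 This was the NCI 60-cell-line five-dose screen, using 10-fold dilutions from 100 to 0.01 μM and continuous 48-h exposure. Growth was read by sulforhodamine B protein staining relative to time-zero and untreated controls. […] Where an endpoint was not reached, the value was given as beyond the range tested.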

U-251 = assay: Cytotoxicity against human U251 cells after 48 hrs by SRB assay; conditions: U-251, 48 h
How it was run: (§3)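 NCI 60-cell-line panel, five 10-fold concentrations from 100 μM to 0.01 μM (10⁻⁴ to 10⁻⁸ M) with 48-h continuous exposure. Growth was read by SRB protein staining against time-zero and untreated controls. […] Values beyond the tested range are expressed as greater or less than the limit.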

RXF 393 = assay: Cytotoxicity against human RXF393 cells assessed as cell growth at 10 uM after 48 hrs by SRB assay relative to control; conditions: RXF 393, 48 h, read-out: Activity; how it was run: as §1
HL-60(TB) [2] = assay: Cytotoxicity against human HL-60(TB) cells after 48 hrs by SRB assay; conditions: HL-60, 48 h; how it was run: as §2
SF-295 [3] = assay: Cytotoxicity against human SF295 cells after 48 hrs by SRB assay; conditions: SF-295, 48 h; how it was run: as §2
RPMI-8226 = assay: Cytotoxicity against human RPMI8226 cells after 48 hrs by SRB assay; conditions: RPMI-8226, 48 h; how it was run: as §2
HOP-62 = assay: Cytotoxicity against human HOP62 cells after 48 hrs by SRB assay; conditions: HOP-62, 48 h; how it was run: as §2
KM12 [4] = assay: Cytotoxicity against human KM12 cells assessed as cell growth at 10 uM after 48 hrs by SRB assay relative to control; conditions: KM12, 48 h, read-out: Activity; how it was run: as §1
OVCAR-3 [5] = assay: Cytotoxicity against human OVCAR3 cells after 48 hrs by SRB assay; conditions: OVCAR-3, 48 h; how it was run: as §2
NCI-H460 = assay: Cytotoxicity against human NCI-H460 cells after 48 hrs by SRB assay; conditions: NCI-H460, 48 h; how it was run: as §2
PC-3 [6] = assay: Cytotoxicity against human PC3 cells after 48 hrs by SRB assay; conditions: PC-3, 48 h; how it was run: as §2
SR = assay: Cytotoxicity against human SR cells after 48 hrs by SRB assay; how it was run: as §3
786-0 = assay: Cytotoxicity against human 786-0 cells after 48 hrs by SRB assay; conditions: 786-0, 48 h; how it was run: as §2
UACC-62 = assay: Cytotoxicity against human UACC62 cells after 48 hrs by SRB assay; conditions: UACC-62, 48 h; how it was run: as §3
PC-3 [7] = assay: Cytotoxicity against human PC3 cells assessed as cell growth at 10 uM after 48 hrs by SRB assay relative to control; conditions: PC-3, 48 h, read-out: Activity; how it was run: as §1
HCT-116 = assay: Cytotoxicity against human HCT116 cells after 48 hrs by SRB assay; conditions: HCT-116, 48 h; how it was run: as §2
MOLT-4 = assay: Cytotoxicity against human MOLT4 cells assessed as cell growth at 10 uM after 48 hrs by SRB assay relative to control; conditions: MOLT-4, 48 h, read-out: Activity; how it was run: as §1
K562 [8] = assay: Cytotoxicity against human K562 cells assessed as cell growth at 10 uM after 48 hrs by SRB assay relative to control; conditions: K562, 48 h, read-out: Activity; how it was run: as §1
KM12 [9] = assay: Cytotoxicity against human KM12 cells after 48 hrs by SRB assay; conditions: KM12, 48 h; how it was run: as §2
DU-145 = assay: Cytotoxicity against human DU145 cells after 48 hrs by SRB assay; conditions: DU-145, 48 h; how it was run: as §2
SF-295 [10] = assay: Cytotoxicity against human SF295 cells assessed as cell growth at 10 uM after 48 hrs by SRB assay relative to control; conditions: SF-295, 48 h, read-out: Activity; how it was run: as §1
HCT-15 = assay: Cytotoxicity against human HCT15 cells after 48 hrs by SRB assay; conditions: HCT-15, 48 h; how it was run: as §2
T47D = assay: Cytotoxicity against human T47D cells assessed as cell growth at 10 uM after 48 hrs by SRB assay relative to control; conditions: read-out: Activity
How it was run: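 Single-dose NCI screen: compound at 10⁻⁵ M added to tumor cell cultures and incubated for 48 h. The SRB protein-binding dye end point was read spectrophotometrically. Results are percent growth of treated cells relative to untreated controls.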

OVCAR-3 [11] = assay: Cytotoxicity against human OVCAR3 cells assessed as cell growth at 10 uM after 48 hrs by SRB assay relative to control; conditions: OVCAR-3, 48 h, read-out: Activity; how it was run: as §1
HL-60(TB) [12] = assay: Cytotoxicity against human HL-60(TB) cells assessed as cell growth at 10 uM after 48 hrs by SRB assay relative to control; conditions: HL-60, 48 h, read-out: Activity; how it was run: as §1
CCRF-CEM [13] = assay: Cytotoxicity against human CCRF-CEM cells after 48 hrs by SRB assay; how it was run: as §2
HOP-92 = assay: Cytotoxicity against human HOP92 cells assessed as cell growth at 10 uM after 48 hrs by SRB assay relative to control; conditions: HOP-92, 48 h, read-out: Activity; how it was run: as §1
K562 [14] = assay: Cytotoxicity against human K562 cells after 48 hrs by SRB assay; conditions: K562, 48 h; how it was run: as §2
MDA-MB-435 = assay: Cytotoxicity against human MDA-MB-435 cells after 48 hrs by SRB assay; conditions: MDA-MB-435, 48 h; how it was run: as §2

Question: `COc1ccc(C2CC(c3ccc4ccccc4c3)=NN2C2SC(=O)N(CN3CCOCC3)C2=O)cc1` (stereo unspecified) was tested. Which growth at 10 µM (OVCAR-4) did it give?
Answer: 67.5%

Question: With `COc1ccc(C2=NN(C(=O)/C=C3\SC(=O)NC3=O)C(c3ccccc3O)C2)cc1` (stereo unspecified) as the compound, how does the growth at 10 µM (MCF7) read?
Answer: 30.3%

Question: And the growth at 10 µM (CCRF-CEM [1])?
Answer: 19.5%

Question: What about the GI50 (LOX IMVI) of the same compound?
Answer: 3.21 µM

Question: What about the TGI (LOX IMVI) of the same compound?
Answer: 17.9 µM

Question: What about the GI50 (U-251) of the same compound?
Answer: 4.29 µM

Question: And the TGI (U-251)?
Answer: 16.6 µM

Question: And the growth at 10 µM (RXF 393)?
Answer: 31.4%

Question: What about the GI50 (HL-60(TB) [2]) of the same compound?
Answer: 3.35 µM

Question: What about the TGI (HL-60(TB) [2]) of the same compound?
Answer: 9.14 µM

Question: And the GI50 (SF-295 [3])?
Answer: 2.99 µM

Question: What about the TGI (SF-295 [3]) of the same compound?
Answer: 10 µM

Question: And the GI50 (RPMI-8226)?
Answer: 2.12 µM

Question: What about the TGI (RPMI-8226) of the same compound?
Answer: 6.91 µM

Question: And the GI50 (HOP-62)?
Answer: 4.85 µM

Question: What about the TGI (HOP-62) of the same compound?
Answer: 19.8 µM

Question: What about the growth at 10 µM (KM12 [4]) of the same compound?
Answer: 29.9%

Question: What about the GI50 (OVCAR-3 [5]) of the same compound?
Answer: 3.17 µM

Question: And the TGI (OVCAR-3 [5])?
Answer: 11 µM

Question: What about the GI50 (NCI-H460) of the same compound?
Answer: 4.18 µM

Question: And the TGI (NCI-H460)?
Answer: 18.7 µM

Question: What about the GI50 (PC-3 [6]) of the same compound?
Answer: 4.63 µM

Question: And the TGI (PC-3 [6])?
Answer: 44.4 µM

Question: And the GI50 (SR)?
Answer: 2.85 µM

Question: What about the TGI (SR) of the same compound?
Answer: 9.02 µM

Question: And the GI50 (786-0)?
Answer: 2.96 µM

Question: What about the TGI (786-0) of the same compound?
Answer: 13.5 µM

Question: What about the GI50 (UACC-62) of the same compound?
Answer: 2.83 µM

Question: And the TGI (UACC-62)?
Answer: 9.28 µM

Question: And the growth at 10 µM (PC-3 [7])?
Answer: 33.6%

Question: What about the GI50 (HCT-116) of the same compound?
Answer: 4.56 µM

Question: And the TGI (HCT-116)?
Answer: 16.4 µM

Question: And the growth at 10 µM (MOLT-4)?
Answer: 16.5%

Question: And the growth at 10 µM (K562 [8])?
Answer: 33.2%

Question: And the GI50 (KM12 [9])?
Answer: 4.76 µM

Question: What about the TGI (KM12 [9]) of the same compound?
Answer: 15.3 µM

Question: And the GI50 (DU-145)?
Answer: 4.64 µM

Question: And the TGI (DU-145)?
Answer: 18.4 µM

Question: And the growth at 10 µM (SF-295 [10])?
Answer: -13.4%

Question: And the GI50 (HCT-15)?
Answer: 4.85 µM

Question: And the TGI (HCT-15)?
Answer: 24.6 µM

Question: What about the growth at 10 µM (T47D) of the same compound?
Answer: 38%

Question: And the growth at 10 µM (OVCAR-3 [11])?
Answer: 36.4%

Question: And the growth at 10 µM (HL-60(TB) [12])?
Answer: -27.3%

Question: And the GI50 (CCRF-CEM [13])?
Answer: 2.85 µM

Question: And the TGI (CCRF-CEM [13])?
Answer: 11.3 µM

Question: What about the growth at 10 µM (HOP-92) of the same compound?
Answer: 37.8%

Question: What about the GI50 (K562 [14]) of the same compound?
Answer: 4.58 µM

Question: What about the TGI (K562 [14]) of the same compound?
Answer: 100 µM

Question: What about the GI50 (MDA-MB-435) of the same compound?
Answer: 3.91 µM

Question: What about the TGI (MDA-MB-435) of the same compound?
Answer: 31.7 µM
